# Sampled rows, rich in hits. Any-hit rate of the full collection: about 1.4%.
# PLCg1 inh: inhibitors of human phospholipase C gamma1 | purified PLC-gamma1, fluorogenic substrate, fluorescence | inhibition, % at 12.2 µM | 370,000 compounds, 0.84% hits | AID 720700; in the data active means inhibition above about 9.5%
# DNA FID counter: fluorescent intercalator displacement, NS3 helicase counter-screen | DNA fluorescent intercalator displacement, fluorescence | inhibition, % at 7.9 µM | 290,000 compounds, 0.17% hits; in the data active means inhibition above about 37%;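 further: 0% = vehicle and 100% = reference compound; higher means more ethidium bromide displaced from hairpin DNA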
# Tn7 DDE FP: DD(E)-Tn7 binding inhibition, primary FP screen. P02675. FP displacement of FITC-Tn7 peptide from fibrin DD(E); 0% = median of compound wells per plate. inhibition, % at 8.3 µM. 370,000 compounds, 0.13% hits. AID 720508;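 active means inhibition above the mean of compounds falling within the control limits plus 3 SD of them, cut at about 14% in these data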;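 further: 0% = plate median of compound wells and 100% = 10 µM Aha-Tn7 peptide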
#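 Assay system: Human fibrin DD(E) protein | Medium: Tris buffer with calcium and detergent, pH 7.8 | Reagent: 0.1 µM fluorescent Tn7 | Compound dosing: Single point at 8.3 µM | Times: 10 min preincubation, 3 h with tracer, room temperature | Detection: Fluorescence polarization of the labelled Tn7 tracer | Controls: Aha-Tn7 high control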
# PLC-beta3 inh: PLC-beta3 (human) inhibition, primary screen | 370,000 compounds, 0.18% hits | Q01970 | inhibition, % at 12.2 µM | Purified PLC-beta3, fluorogenic substrate, fluorescence; in the data active means inhibition above about 11%;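 further: 0% = median of compound wells on plate and 100% = full blocker control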
# Tn6 DDE FP: DD(E)-Tn6 binding inhibition, primary FP screen; Fibrin DD(E) TRITC-Tn6 fluorescence polarization displacement; 370,000 compounds, 0.21% hits; inhibition, % at 8.3 µM; AID 720509; P02675;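 active means inhibition above a per-campaign cutoff: mean of compounds within control limits plus 3 SD, cut at about 15% in these data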;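 further: 0% = median of all compound wells on the plate and 100% = blocking peptide control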
# Starred values were filed as active, the others as inactive; i = inactive; · = no result given; + = active, no number.
SMILES,PLCg1 inh,DNA FID counter,Tn7 DDE FP,PLC-beta3 inh,Tn6 DDE FP
COc1ccc(Nc2cc(C(=O)NCCCN3CCN(C)CC3)c3ccccc3n2)cc1,0,41*,3,-4,15
COc1ccc(OC)c(C(O)c2nc3ccccc3n2C(C)C)c1 (configuration not stated),-4,-10,4,3,0
COc1ccc(C2C(C(=O)c3cccs3)=C(O)C(=O)N2c2nnc(C)s2)cc1OC (configuration not stated),·,4,·,·,·
O=C(C[C@@H]1C[C@@H]2c3cc(NS(=O)(=O)c4ccc(F)cc4)ccc3O[C@@H]2[C@H](CO)O1)NCc1ccc(Oc2ccccc2)cc1,9.6*,·,-2,-3,-7
COc1ccc(OC)c2cc3ccccc3cc12,-9,·,18*,-23,-2
CCCCCCS(=O)[C@H]1CS(=O)(=O)C[C@@H]1S(=O)CCCCCC (some centres not stated),3,-27,-3,11*,-1
CN(CC(=O)Nc1ccc(F)cc1)C(=O)COC(=O)c1ccc(=O)n(Cc2ccccc2)n1,-9,·,56*,-29,15
CCn1nc(C)c(Br)c1-c1nc(CS(=O)(=O)c2ccsc2)no1,0,-9,6,-6,6
C=CCC(NCc1ccccc1)c1ccccc1 (configuration not stated),1,1,8,1,1
COc1ccc(OC)c(Cc2nnc(CCC(=O)N3CCCCCC3)o2)c1,3,-24,-5,3,-4
COc1cccc(NC(=O)c2ccc(NCCCN3CC(C)CC(C)C3)c([N+](=O)[O-])c2)c1 (configuration not stated),3,51*,3,3,2
CCCn1ncc(CN2CCC(C(=O)Nc3cccc(-c4cccc(F)c4)c3)CC2)c1C,1,44*,7,-4,10
O=C(COC(=O)Cc1cccs1)Nc1ccc(OC(F)(F)F)cc1,1,·,6,-7,88*
CC1=NN(c2ccccc2)C(=O)/C1=C/c1c(O)n(-c2ccc(F)c(Cl)c2)[nH]c1=O,·,41*,·,·,·
CCCCNC(=O)c1ccc(C)c(NC(=O)C2=C(C)OCCS2)c1,-3,-10,-5,-3,3
CCOC(=O)Nc1ccc2c(CN3C(=O)NC4(CCCC4)C3=O)cc(=O)oc2c1,i,-13,3,i,-5
Cc1cccc(OCCCC(=O)Nc2ccc(N(C)C)cc2)c1,-3,-6,-6,-2,5
COc1ccc([C@@H]2CC(=O)[C@@H]3CN(S(=O)(=O)c4ccc(C)cc4)[C@H](c4cccc(Cl)c4)C[C@@H]3N2S(=O)(=O)c2ccccc2)cc1,-3,·,-9,2,3
Cc1ccc([C@H]2N[C@]3(CCCN(Cc4ccc(Cl)cc4)C3=O)[C@H]3C(=O)N(C)C(=O)[C@@H]23)cc1,-3,·,3,1,1
Cc1cc(N(C)C)ccc1N=Nc1ccc(N)cc1,4,·,5,-4,-4
COc1cccc(C(=O)NCCN2C(=O)S/C(=C/c3cccs3)C2=O)c1OC,0,-16,-3,-7,3
COc1ccc(OC)c(NC(=O)COC(=O)Cc2ccc(Br)cc2)c1,-1,-22,-2,-3,-8
CCN1CCN(c2cc(C)c3cc(NC(=S)NCCN(C)C)ccc3n2)CC1,-38,49*,1,-62,-4
C=CC[C@@H](CC(=O)N(CCO)Cc1ccccc1)C(=O)N[C@H](COC(=O)[C@@H](CC=C)Cc1ccc(F)cc1)c1ccccc1,6,·,0,-1,-5
Cc1cc(Nc2ccc(F)c(Cl)c2)n2nc(C)nc2n1,-1,-9,-5,4,2
SMILES,PLCg1 inh,DNA FID counter,Tn7 DDE FP,PLC-beta3 inh,Tn6 DDE FP
COCCCNC(=O)c1ccc(Cn2c(=O)c3ccccc3n(CC(=O)NCc3ccco3)c2=O)cc1,0,-23,-1,-8,9
CC1(C)N=C(N)N=C(N)N1c1ccc(CCCCc2ccccc2)cc1,11*,·,0,4,-1
CC(C)(C)c1cc(NCCCn2ccnc2)n2ncc(-c3ccc(Cl)cc3)c2n1,i,8,4,i,14
Cn1cccc1C(=O)OCC(=O)N1CCc2ccccc21,0,·,7,3,-8
CCN(CC)CCNC(=S)Nc1ccc2nc(N3CCN(CC)CC3)cc(C)c2c1,-58,39*,6,-76,0
COc1cccc2c1C(=O)c1c(O)c3c(c(O)c1C2=O)CC(O)(C(C)=O)CC3OC1CC(O)C(O)C(C)O1 (configuration not stated),-156,·,26*,-208,+
CC1CCC(NC(=O)N(CCCl)N=O)CC1 (configuration not stated),1,·,-6,2,-4
CC(=O)NC(Cc1cc(C)ccc1C)C(=O)N1CCN(C(=O)Nc2ccc(C(C)=O)cc2)CC1 (configuration not stated),6,-39,15*,1,8
C#CCOCCOCCOCCNc1nc(N2CCN(C(=O)C(Cc3cc4ccccc4[nH]3)n3cc(C(N)C(C)CC)nn3)CC2)nc(N2CCN(C(=O)C(Cc3cc4ccccc4[nH]3)n3cc(C(N)C(C)CC)nn3)CC2)n1 (configuration not stated),·,38*,·,·,·
O=C(Nc1cccc(Br)c1)OC1CC2CC1[C@H]1CCCCN1[C@H]2Cc1ccccc1 (some centres not stated),0,·,-6,-2,0
CSc1ccc(CNC(=O)C2(C)CCCN(C(C)=O)C2)cc1 (configuration not stated),4,·,-13,11*,-6
Cc1cc(N2CCN(C)CC2)nc2ccc(NC(=S)NCCN3CCc4ccccc4C3)cc12,-60,38*,-1,-100,3
Cc1cc(C(=O)NNC(=S)NCC2CCCO2)cs1 (configuration not stated),3,-3,0,5,-2
Cc1cc(N2CCN(C)CC2)nc2ccc(NC(=S)N3CCCCC3)cc12,-149,22,-1,-199,-4
CCN(CC)C(=O)C1CCCN(Cc2ccc3c(c2)OCO3)C1 (configuration not stated),-1,2,-6,0,-2
CN(C)CCCN(C(=O)c1ccc2c(c1)CCCC2)c1nc2ccc(Cl)cc2s1,7,7,-12,0,-6
Cc1ccc(NC(=O)c2cccc(NC3=NC4CS(=O)(=O)CC4S3)c2)cc1C (configuration not stated),2,-12,-1,0,0
Cc1cc(N2CCN(C)CC2)nc2ccc(NC(=S)NCCCN3CCc4ccccc4C3)cc12,-90,41*,1,-141,0
C#CCOCCOCCOCCNc1nc(N2CCN(C(=O)[C@H](Cc3ccc(O)cc3)n3cc([C@@H](N)CC(C)C)nn3)CC2)nc(N2CCN(C(=O)[C@H](Cc3cc4ccccc4[nH]3)n3cc([C@@H](N)CC(C)C)nn3)CC2)n1,3,37*,-2,2,-2
CCOC(=O)Oc1ccc2oc(=O)cc(C)c2c1,0,-18,-5,-2,-3
CC(C)Oc1ccc(C(CCN)C2CCCCC2)cc1 (configuration not stated),12*,21,4,-4,-2

# Screens from PubChem.
